Screening data deposited in PubChem BioAssay by The Scripps Research Institute Molecular Screening Center.
Rin1-Abl PPI inh – inhibitors of Rin1-Abl protein binding, primary screen, biochemical, TR-FRET | Tyrosine-protein kinase ABL1 (Homo sapiens) + Ras and Rab interactor 1 (Homo sapiens), … | inhibition, % at 7.35 µM | actives 0.4% (n = 360,000); in the data active = inhibition above about 5%, passing the limit was not always enough
TDP2 inh – human TDP2 enzyme inhibitors, primary screen, biochemical, epi absorbance, recombinant enzyme. actives 0.34% (n = 370,000). AID 720702, 2013. T5PNP hydrolysis, p-nitrophenol absorbance 415 nm. inhibition, % at 12.8 µM;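 active = inhibition above the mean of all tested compounds plus 3 SD, set per campaign, cut at about 25% in these data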
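Evaluation: % inhibition relative to enzyme-containing and enzyme-free wells. Material: recombinant human TDP2. Benchmarks: enzyme-free and DMSO wells. Timing: enzyme reaction with compound for 2 h at 37 °C. Compound dosing: 12.8 µM only. Measured by: p-Nitrophenol epi absorbance. Reagent: T5PNP substrate at 5 mM, a TopII-DNA adduct mimic. Replication: single well per compound.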
LEDGF integ inh – blockers of LEDGF/p75-dependent integrase strand transfer – biochemical, TR-FRET, high throughput, primary screen; HIV-1 integrase (with human LEDGF/p75); TR-FRET IN-LEDGF/p75 DNA integration, Eu/Cy5; inhibition, % at 3.7 µM; actives 0.64% (n = 370,000);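 active = inhibition above the screen-wide mean plus 3 SD, cut at about 13% in these data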;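 note: signal is the Cy5 over europium emission ratio at 671 and 618 nm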
MBD2 inh – inhibitors of MBD2 binding to methylated DNA, primary screen, biochemical, TR-FRET, DNA-binding domain, human | Methyl-CpG-binding domain protein 2 (Homo sapiens), Q9UBB5 | MBD2 binding to methylated oligonucleotide | actives 0.31% (n = 370,000) | AID 686964, 2013 | inhibition, % at 4.4 µM; in the data active = inhibition above about 13%
Target sequence (Q9UBB5 whole entry, looked up, the tested form may be a part): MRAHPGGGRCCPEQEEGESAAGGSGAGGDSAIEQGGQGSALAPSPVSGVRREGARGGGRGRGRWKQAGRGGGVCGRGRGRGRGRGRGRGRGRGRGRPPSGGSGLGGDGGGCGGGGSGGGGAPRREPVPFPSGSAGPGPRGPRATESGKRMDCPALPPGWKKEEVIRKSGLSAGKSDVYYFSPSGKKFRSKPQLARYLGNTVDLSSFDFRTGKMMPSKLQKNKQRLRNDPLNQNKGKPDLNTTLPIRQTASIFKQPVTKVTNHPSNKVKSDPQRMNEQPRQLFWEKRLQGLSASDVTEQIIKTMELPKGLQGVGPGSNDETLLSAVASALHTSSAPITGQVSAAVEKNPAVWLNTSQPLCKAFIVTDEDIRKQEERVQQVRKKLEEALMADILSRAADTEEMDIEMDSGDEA
UHRF1 binding – UHRF1 methylated DNA binding inhibitors, primary screen, counter-screen for MBD2 inhibitor project, biochemical, TR-FRET, human UHRF1, single concentration; inhibition, % at 4.4 µM; E3 ubiquitin-protein ligase UHRF1 (Homo sapiens), Q96T88; UHRF1 binding to methylated oligo; actives 0.75% (n = 370,000); in the data active = inhibition above about 21%;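 note: UHRF1 SRA domain binding a hemimethylated CpG hairpin DNA probe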
TDP2 inh conf – human TDP2 enzyme inhibitors, retest, confirmation, biochemical, epi absorbance, recombinant enzyme. shares compounds with TDP2 inh. absorbance read-out. inhibition, % at 12.8 µM. actives 22% (n = 1,100). AID 743263, 2014; in the data active = inhibition above about 25%
IN multimer up – HIV-1 IN multimer formation enhancers, counter-screen for LEDGF/p75 integration inhibitor project, biochemical, TR-FRET; shares compounds with LEDGF integ inh; TR-FRET HIV-1 integrase multimerization; activation, % at 7.7 µM; actives 17% (n = 2,000); in the data active = activation above about 8.9%
TRFRET interf – TR-FRET optical interference artefacts, confirmation, artefact control for LEDGF/p75-dependent integration inhibitor project, biochemical, HIV-1 IN multimerization; shares compounds with LEDGF integ inh; TR-FRET optical interference counterscreen; inhibition, % at 7.7 µM; 2,000 tested, under 10 active; AID 1053135, 2014;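 active = inhibition above the mean over all tested compounds plus 3 SD, which no compound reached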
IN-LEDGF confirm – inhibitors of HIV-1 IN-LEDGF/p75 DNA integration, confirmation, biochemical, TR-FRET; shares compounds with LEDGF integ inh; TR-FRET LEDGF/p75-dependent HIV-1 integration; inhibition, % at 3.7 µM; actives 36% (n = 2,000); AID 1053136, 2014; in the data active = inhibition above about 14%
Each line names hits and unclear results; the compound was inactive in the other large screens (follow-up assays come after a bar, where shown). An excerpt weighted towards active compounds, which were near 1.9% of everything screened.

O=c1cc(-c2ccc(Cl)c(Cl)c2)[nH][nH]1	TDP2 inh 57.0, LEDGF integ inh 14.8 | TDP2 inh conf inactive | IN multimer up inactive | TRFRET interf inactive | IN-LEDGF confirm 13.7
Cc1ccc(S(=O)(=O)/N=C2\C=C(Nc3cccc(C(=O)O)c3)C(=O)c3ccccc32)cc1	TDP2 inh 84.8, LEDGF integ inh 51.6 | TDP2 inh conf 77.0 | IN multimer up inactive | TRFRET interf inactive | IN-LEDGF confirm 63.8
COc1ccc(NC(=O)c2cccnc2)cc1	none
Nc1ccc(N2CCCCC2)c2nonc12	TDP2 inh 82.0, LEDGF integ inh 56.2 | TDP2 inh conf 88.6 | IN multimer up inactive | TRFRET interf inactive | IN-LEDGF confirm 66.9
COc1cc(CCNC2=CC(=O)c3ncccc3C2=O)ccc1O	TDP2 inh 28.9, LEDGF integ inh 28.8 | TDP2 inh conf 34.9 | IN multimer up inactive | TRFRET interf inactive | IN-LEDGF confirm 60.0
COc1ccc(NC(=O)CN2CCN(S(=O)(=O)N(C)C)CC2)cc1	none
COCO[C@@H]1CC(CO)=C[C@H]2OCO[C@H]21	none (no result: Rin1-Abl PPI inh)
CC(C)=CCC1=C(OCC(=O)O)C(=O)c2ccccc2C1=O	TDP2 inh 47.3, LEDGF integ inh 25.1 | TDP2 inh conf 66.6 | IN multimer up inactive | TRFRET interf inactive | IN-LEDGF confirm 56.5
C[n+]1cccc2c(Br)ccc([O-])c21	TDP2 inh 70.7, LEDGF integ inh 44.5 | TDP2 inh conf 37.4 | IN multimer up inactive | TRFRET interf inactive | IN-LEDGF confirm 60.7
CCOC(=O)c1ccccc1NC(=S)N1CCC(N2CCCCC2)CC1	TDP2 inh 34 | TDP2 inh conf inactive
CN(Cc1ccccc1)C(=O)CN1C(=O)NC2(CCCc3sccc32)C1=O (configuration not stated)	none
O=C(NC1CCCC1)c1ccc(COc2ccccc2)o1	none (no result: Rin1-Abl PPI inh)
CCc1ccccc1-c1cc(C(C)=O)c2n(c1=O)CCC2	none (no result: Rin1-Abl PPI inh)
Cn1c(=O)c2c(-c3ccccc3)n(-c3ccc(N)cc3)cc2n(C)c1=O	TDP2 inh 57.8, LEDGF integ inh 40.0 | TDP2 inh conf 27.3 | IN multimer up inactive | TRFRET interf inactive | IN-LEDGF confirm inactive
COC(=O)Cc1c(C)nc2nc(-c3ccccc3)[nH]n2c1=O	none
CC(C)(C)c1ccc(C(=O)N/C(=C\c2ccco2)C(=O)O)cc1	none
COCCCNC(=O)c1ccc(Cn2c(=O)c3ccccc3n(Cc3ccc(C(C)C)cc3)c2=O)cc1	none (no result: Rin1-Abl PPI inh)
COc1cc(C(=O)c2nccc3cc(OC)c(OC)cc23)c([N+](=O)[O-])cc1OC	TDP2 inh 48.7, LEDGF integ inh 32.8, UHRF1 binding 28.0 | TDP2 inh conf 34.9 | IN multimer up inactive | TRFRET interf inactive | IN-LEDGF confirm 44.8
Oc1ccc(Cl)cc1CNc1cccc2cccnc12	TDP2 inh 31.6, LEDGF integ inh 36.7 | TDP2 inh conf inactive | IN multimer up inactive | TRFRET interf inactive | IN-LEDGF confirm inactive
CCCN(CC1CC1)C(=O)CSc1nnc(-c2ccncc2)n1-c1ccc(OC)cc1	none (no result: Rin1-Abl PPI inh)
CCOc1ccc(-c2[nH]nc3c2C(c2ccc4c(c2)OCO4)C(C#N)=C(N)O3)cc1OC (configuration not stated)	TDP2 inh 27 | TDP2 inh conf inactive
O=C1C=C(N2CCOCC2)c2ccccc2C1=O	TDP2 inh 64.7, LEDGF integ inh 22.3 | TDP2 inh conf 86.5 | IN multimer up inactive | TRFRET interf inactive | IN-LEDGF confirm 72.3
COc1ccc(C[N+]2=C(N)NC3=C(C)Cn4c(=O)n(-c5ccccc5)c(=O)n4C3C2)c(OC)c1 (configuration not stated)	none (no result: Rin1-Abl PPI inh)
Oc1ccc(Br)cc1CNc1cccc2cccnc12	TDP2 inh 29.5, LEDGF integ inh 13.9 | TDP2 inh conf inactive | IN multimer up inactive | TRFRET interf inactive | IN-LEDGF confirm inactive
Oc1ccc2ccccc2c1C=Nc1ccc(N2CCOCC2)cc1	TDP2 inh 31.4, LEDGF integ inh 28.1 (no result: Rin1-Abl PPI inh) | TDP2 inh conf inactive | IN multimer up inactive | TRFRET interf inactive | IN-LEDGF confirm inactive
CCOC(=O)[C@]12CCCC=C1N(CCCOC)C(=O)[C@@H]2CC(=O)NCCc1ccccc1OC	none (no result: Rin1-Abl PPI inh)
N=C1N(C(=O)OCc2ccccc2)/C(=C\C2=CCCCC2)C(Cc2ccccc2)N1Cc1ccccc1 (configuration not stated)	none (no result: Rin1-Abl PPI inh)
Cc1ccc(NC(=O)c2cc3ccccc3oc2=N)cc1	none
Oc1cc(NCCN2CCOCC2)cc2cccnc12	TDP2 inh 31.5, LEDGF integ inh 36.9 | TDP2 inh conf inactive | IN multimer up inactive | TRFRET interf inactive | IN-LEDGF confirm 42.4
CC(C)(C)c1ccc(-c2nc(C#N)c(N3CCC(C(N)=O)CC3)o2)cc1	none
COc1ccc(-c2cc(=O)[nH][nH]2)cc1	TDP2 inh 61.0, LEDGF integ inh 14.6 | TDP2 inh conf inactive | IN multimer up inactive | TRFRET interf inactive | IN-LEDGF confirm inactive
Cc1ccccc1NC(=O)C1c2cccc[n+]2CC(=O)N1Cc1ccc2c(c1)OCO2 (configuration not stated)	none
CC(=O)N1CCc2cc(Br)c(S(=O)(=O)NCc3ccc(Cl)cc3)cc21	none (no result: Rin1-Abl PPI inh)
Cc1ccccc1CS(=O)(=O)Cc1ccc(C(=O)Nc2ccc(F)cc2F)o1	none (no result: Rin1-Abl PPI inh)
Cn1c(=O)c2c(-c3ccccc3)n(-c3cccc(O)c3)cc2n(C)c1=O	none
Cn1ccc2c(N3c4ccccc4CCc4ccccc43)cc3c(c21)C1CCC3O1 (configuration not stated)	TDP2 inh 28 | TDP2 inh conf inactive
COc1cc2nc(CC(C)C)n(NC(=O)c3ccccc3)c(=O)c2cc1OC	none
CCOc1cccc(/C=N\NC(=O)Cc2cccs2)c1O	none (no result: Rin1-Abl PPI inh)
Oc1c(Br)cc(Br)cc1CNc1cccc2cccnc12	TDP2 inh 35.5, LEDGF integ inh 39.5 | TDP2 inh conf 26.9 | IN multimer up inactive | TRFRET interf inactive | IN-LEDGF confirm 21.3
